Data published in ChEMBL document CHEMBL2021837, “A novel series of l-2-benzyloxycarbonylamino-8-(2-pyridyl)-disulfidyloctanoic acid derivatives as histone deacetylase inhibitors: design, synthesis and molecular modeling study” (Eur J Med Chem, 2012).

How the values were obtained:
Histone deacetylase 1 = Histone deacetylase 1 (Homo sapiens, UniProt Q13547); assay: Inhibition of human HDAC1 in presence of dithiothreitol by HDAC fluorescent assay
Histone deacetylase 2 = Histone deacetylase 2 (Homo sapiens, UniProt Q92769); assay: Inhibition of HDAC2 in human HeLa cell nuclear extracts in presence of dithiothreitol by HDAC fluorescent assay
MCF7 = assay: Antiproliferative activity against human MCF7 cells after 48 hrs by MTT assay; assay type: functional, cell-based; settings: MCF7, 48 h
Procedure, shortened: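 MCF-7 cells were grown in DMEM with 10% fetal bovine serum at 37 °C under 5% CO₂, then plated and incubated overnight. Compounds were added as 10-fold serial dilutions. MTT (0.5 mg/mL in serum-free medium) was added for 4 h, formazan was dissolved in DMSO, and absorbance was read at 570 nm. IC₅₀ was determined in triplicate, with at least three repeat experiments.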

Chain of Histone deacetylase 2 (Q92769 whole entry): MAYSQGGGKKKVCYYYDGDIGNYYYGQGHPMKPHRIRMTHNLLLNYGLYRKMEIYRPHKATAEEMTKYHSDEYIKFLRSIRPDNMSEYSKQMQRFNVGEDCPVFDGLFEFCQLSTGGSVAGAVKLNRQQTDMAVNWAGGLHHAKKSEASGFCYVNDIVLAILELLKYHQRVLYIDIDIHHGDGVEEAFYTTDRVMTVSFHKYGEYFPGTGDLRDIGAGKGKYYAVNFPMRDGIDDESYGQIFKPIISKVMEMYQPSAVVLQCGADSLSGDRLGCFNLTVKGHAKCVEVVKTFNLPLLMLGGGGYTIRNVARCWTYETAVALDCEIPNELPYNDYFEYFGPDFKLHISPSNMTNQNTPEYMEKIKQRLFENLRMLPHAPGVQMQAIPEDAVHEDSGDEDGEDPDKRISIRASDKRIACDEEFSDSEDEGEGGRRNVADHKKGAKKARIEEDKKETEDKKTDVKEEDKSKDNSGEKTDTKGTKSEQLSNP
Chain of Histone deacetylase 1 (Q13547 whole entry): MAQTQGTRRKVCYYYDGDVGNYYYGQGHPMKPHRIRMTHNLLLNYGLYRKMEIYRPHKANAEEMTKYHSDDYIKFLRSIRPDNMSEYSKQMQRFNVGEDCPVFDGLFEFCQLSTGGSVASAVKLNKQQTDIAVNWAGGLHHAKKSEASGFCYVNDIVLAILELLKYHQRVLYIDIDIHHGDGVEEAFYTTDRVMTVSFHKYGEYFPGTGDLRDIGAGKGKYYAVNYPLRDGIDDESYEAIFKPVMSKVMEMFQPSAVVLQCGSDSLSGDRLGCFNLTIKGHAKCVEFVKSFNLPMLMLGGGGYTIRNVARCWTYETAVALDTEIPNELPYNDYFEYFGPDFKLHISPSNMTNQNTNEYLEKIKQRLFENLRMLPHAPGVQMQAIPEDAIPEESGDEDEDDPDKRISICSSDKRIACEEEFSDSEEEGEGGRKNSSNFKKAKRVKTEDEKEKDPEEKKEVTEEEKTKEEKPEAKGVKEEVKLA

Compound	IC50 (Histone deacetylase 1) [nM]	IC50 (Histone deacetylase 2) [nM]	IC50 (MCF7) [nM]
O=C(N[C@@H](CCCCCCSSc1ccccn1)C(=O)OCc1ccc(-c2ccccc2)cc1)OCc1ccccc1	64.1	40.7	15600
O=C(N[C@@H](CCCCCCSSc1ccccn1)C(=O)Nc1cccc2ccccc12)OCc1ccccc1	65.2	38.2	15300
O=C(N[C@@H](CCCCCCSSc1ccccn1)C(=O)NC1CCCCC1)OCc1ccccc1	66.9	44.1	19600
O=C(N[C@@H](CCCCCCSSc1ccccn1)C(=O)Nc1ccccc1-c1ccccc1)OCc1ccccc1	71.2	45.2	20800
O=C(N[C@@H](CCCCCCSSc1ccccn1)C(=O)Nc1ccc(-c2ccccc2)cc1)OCc1ccccc1	70.9	46.6	18100
O=C(N[C@@H](CCCCCCSSc1ccccn1)C(=O)NC1c2ccccc2-c2ccccc21)OCc1ccccc1	68.2	48.1	17200
O=C(N[C@@H](CCCCCCSSc1ccccn1)C(=O)OCc1ccc([N+](=O)[O-])cc1)OCc1ccccc1	64.4	45.5	16900
O=C(N[C@@H](CCCCCCSSc1ccccn1)C(=O)OCc1cccc2ccccc12)OCc1ccccc1	64.7	39.6	15300

Results, then the molecule that gave them:

IC50 (Histone deacetylase 1) [nM]	IC50 (Histone deacetylase 2) [nM]	IC50 (MCF7) [nM]	Compound
5.1	3.9	3200	O=C(N[C@@H](CCCCCCSSc1ccccn1)C(=O)Nc1nc(-c2ccccc2)cs1)OCc1ccccc1
7.6	5.2	3500	O=C(N[C@@H](CCCCCCSSc1ccccn1)C(=O)OCC1c2ccccc2-c2ccccc21)OCc1ccccc1
66.7	48.5	15200	O=C(N[C@@H](CCCCCCSSc1ccccn1)C(=O)OCc1cccc([N+](=O)[O-])c1)OCc1ccccc1
65.2	40.3	14800	O=C(N[C@@H](CCCCCCSSc1ccccn1)C(=O)OCc1ccc2ccccc2c1)OCc1ccccc1
59.2	43.6	14000	O=C(N[C@@H](CCCCCCSSc1ccccn1)C(=O)OCc1c2ccccc2cc2ccccc12)OCc1ccccc1
–	–	1700	CC(/C=C/C(=O)NO)=C\[C@@H](C)C(=O)c1ccc(N(C)C)cc1 [TRICHOSTATIN]
